Measured values: ChEMBL document CHEMBL4513216, “Probing the Open Global Health Chemical Diversity Library for Multistage-Active Starting Points for Next-Generation Antimalarials” (ACS Infect Dis, 2020)

Assay: Toxicity liver stage against HepG2, at 10uM
Format: cell-based
Parameters: test concentration 10 uM, cell line HepG2-A16-CD81EGFP
Settings: human, HepG2-A16-CD81EGFP cells; read-out: INHIBITION
In short: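 Uninfected HepG2-A16-CD81EGFP cells, 3 × 10^3 per well, 1536-well, plated on prespotted compound at 10 μM final, parasite-free screening media added to match infected plates; puromycin 10 μM positive, DMSO 0.5% negative; run in parallel with 48 h PbLuc assay at 37 °C, 5% CO2; viability by CellTiter-Glo luminescence, normalized to controls.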

CCOC(=O)c1cnn(-c2cc(Oc3ccccc3)ncn2)c1N
cytotoxicity at 10 µM: 2.93%

CC(=O)Cn1ncc(N2CCOCC2)cc1=O
cytotoxicity at 10 µM: 7.26%

CN(Cc1ccc(F)cc1)Cc1nc(-c2cnccn2)no1
cytotoxicity at 10 µM: 1.27%

CCC(NC(=O)CN(C)Cc1ccc(C)o1)c1ccc(Br)cc1 (stereo unspecified)
cytotoxicity at 10 µM: 35.5%

COCc1cccc(NC(=O)NCCCN(C)S(C)(=O)=O)c1
cytotoxicity at 10 µM: -0.561%

CN(C)c1cc(C(=O)NCC2(c3ccc(F)cc3)CC2)ccn1
cytotoxicity at 10 µM: 8.59%

COc1ccc(O[C@H]2COCCN(C(=O)c3ccno3)C2)cc1
cytotoxicity at 10 µM: -2.41%

O=C(NC[C@H]1OC[C@@H](NCc2ccccc2F)[C@@H]1O)c1ccc(F)cc1
cytotoxicity at 10 µM: -1.26%

CC[C@H]1CN(S(C)(=O)=O)CC[C@H]1CC(=O)NCCSC
cytotoxicity at 10 µM: 3.45%

Cc1occc(=O)c1OCC(=O)N1CCN(c2ccccc2)CC1
cytotoxicity at 10 µM: -2.88%

COC(=O)N1CCC(CNC(=O)C2CC2)CC1
cytotoxicity at 10 µM: -2.82%

CN(CC(=O)NCC(F)(F)F)C(=O)c1ccc(=O)[nH]c1
cytotoxicity at 10 µM: -4.39%

CCN1C(=O)CCC12CCCN(S(=O)(=O)c1cccc(C)c1)CC2 (stereo unspecified)
cytotoxicity at 10 µM: -4.54%

CC(C)N1[C@@H](C(=O)NCC2CC2)C[C@@H]2CN(Cc3ccco3)C[C@@H]21
cytotoxicity at 10 µM: 3.41%

COc1cc(N2CCc3ncnc(-c4ccoc4)c3CC2)ncn1
cytotoxicity at 10 µM: 14.9%

Cc1oncc1C(=O)N1CC[C@H]2CO[C@H](CN3CCCC3)[C@H]2C1
cytotoxicity at 10 µM: 10.8%

COCCNC(=O)C1CN(C(N)=O)Cc2ccnn2C1 (stereo unspecified)
cytotoxicity at 10 µM: 0.0039%

O=C(CSC1CCc2ccccc2NC1=O)Nc1ccc(CCO)cc1 (stereo unspecified)
cytotoxicity at 10 µM: -3.77%

CS(=O)(=O)CC(=O)N1C[C@@H]2COC[C@]2(c2nnc(C3CC3)o2)C1
cytotoxicity at 10 µM: -13.1%

Cc1nn(C)cc1-c1cc(C(F)(F)F)nn1CCC#N
cytotoxicity at 10 µM: 3.65%

CNC(=O)CCc1cc(C2CCCCN2C)nc(C)n1 (stereo unspecified)
cytotoxicity at 10 µM: -0.956%

CN(CCn1cncc1-c1cnc(N2CCOCC2)nc1)C1CCCC1
cytotoxicity at 10 µM: 7.25%

CCCn1cc(Cl)c(C(=O)N2C[C@@H](O)[C@H](Oc3ccccc3)C2)n1
cytotoxicity at 10 µM: 5.31%

CO[C@@H]1CCC[C@@H](N(C)C(=O)c2cn3cc(C)ccc3n2)[C@H]1O
cytotoxicity at 10 µM: 0.829%

Cn1cc(CN(Cc2ccccn2)Cc2ccccc2Cl)cn1
cytotoxicity at 10 µM: -2.48%

Cc1c[nH]c(C2COCCN2C(=O)c2ccc(=O)[nH]n2)n1 (stereo unspecified)
cytotoxicity at 10 µM: -8.77%

Cc1ccccc1CC(=O)N(C)CC1(O)CCCN(c2ccccn2)C1 (stereo unspecified)
cytotoxicity at 10 µM: -18.3%

Cc1csc(C(=O)N2CCC3(CC(N(C)c4ccncn4)C3)C2)c1 (stereo unspecified)
cytotoxicity at 10 µM: -11.2%

CC(c1ccco1)N(C(=O)c1cccc(C#N)c1)C1CC1 (stereo unspecified)
cytotoxicity at 10 µM: 1.18%

NC(=O)c1cnc(NCC(=O)NCc2ccco2)c(Cl)c1
cytotoxicity at 10 µM: 3.97%

CC(OCc1ccccc1)C(=O)NC1CCN(CC(N)=O)CC1 (stereo unspecified)
cytotoxicity at 10 µM: -3.45%

O=C(COCCOc1ccccc1)NC1CCN(c2ccccn2)CC1
cytotoxicity at 10 µM: -4.56%

COCCN1CCN(CC2(O)CCCCC2)CC1
cytotoxicity at 10 µM: 7.04%

OC(CNCc1nnc2ccccn12)c1ccc2c(c1)OCO2 (stereo unspecified)
cytotoxicity at 10 µM: 5.79%

COc1ccc(OCCNC(=O)CN(C)Cc2nnc(C)n2C)cc1
cytotoxicity at 10 µM: -10.3%

N#Cc1ccc(Cl)cc1NCC1CCOC1 (stereo unspecified)
cytotoxicity at 10 µM: 3.09%

O=c1[nH]c(C2CCOC2)nc2cc(F)c(F)cc12 (stereo unspecified)
cytotoxicity at 10 µM: 9.66%

CC(C)c1nn(C)c(N(C)C)c1CNCc1ccnc(N(C)C)c1
cytotoxicity at 10 µM: 1.36%

Cc1nn(C)c(Cl)c1S(=O)(=O)N(CC(N)=O)CC(C)C
cytotoxicity at 10 µM: 8.18%

CCOc1ccc(Cl)cc1CCNC(=O)c1ccc(=O)n(C)c1
cytotoxicity at 10 µM: 3.31%

Cc1cc(C2CCCN(Cc3noc(Cc4ccccc4)n3)C2)n[nH]1 (stereo unspecified)
cytotoxicity at 10 µM: 3.65%

CCc1n[nH]c(C2CN(CC(=O)N(C)Cc3ccco3)CCO2)n1 (stereo unspecified)
cytotoxicity at 10 µM: 1.07%

CC1(C)CN(C(=O)c2occc2COc2cccc(C#N)c2)CCO1
cytotoxicity at 10 µM: 8.18%

Cn1cc(C2(C)CN(c3ncccc3C#N)CCO2)cn1 (stereo unspecified)
cytotoxicity at 10 µM: 4.48%

Cc1cccc(N2CCN(CCC(=O)NCc3nnc[nH]3)CC2)c1
cytotoxicity at 10 µM: -6.26%

CCCS(=O)(=O)N1CCC(NCc2c(C)nn(C)c2OC)CC1
cytotoxicity at 10 µM: 7.01%

O=C(CCc1ccc2c(c1)OCO2)Nc1cccnc1-n1cncn1
cytotoxicity at 10 µM: 4.98%

O=C(NCc1ccccc1CN1CCOCC1)Nc1nncs1
cytotoxicity at 10 µM: 14.3%

CCc1nc(CCNC(=O)Nc2cc(C(N)=O)ccc2OC)cs1
cytotoxicity at 10 µM: 1.43%

CN(Cc1nnc(C2CC2)n1C)C1CCN(Cc2ccccc2)C1 (stereo unspecified)
cytotoxicity at 10 µM: -4.45%

O=C(Cc1cccc(Cl)c1)Nc1cnccc1SCCCO
cytotoxicity at 10 µM: -7.04%

COc1cc(F)ccc1N(C)Cc1ccccn1
cytotoxicity at 10 µM: -1.84%

O=C(NCc1ccncc1)N1CCSCC1CCO (stereo unspecified)
cytotoxicity at 10 µM: 2.3%

Cc1nnc(C(C)N(C)Cc2c(C)nn(-c3ccccc3)c2C)o1 (stereo unspecified)
cytotoxicity at 10 µM: -4.73%

O=C(C[S+]([O-])Cc1c(F)cccc1Cl)N1CCc2sccc2C1 (stereo unspecified)
cytotoxicity at 10 µM: -0.784%

CC(CCNC(=O)NCCNc1cnccn1)c1ccccc1 (stereo unspecified)
cytotoxicity at 10 µM: -4.08%

COc1ccc(-c2noc(C3CCS(=O)(=O)C3)n2)cc1OC (stereo unspecified)
cytotoxicity at 10 µM: 5.4%

CC(NCCCC#N)c1ccc(-c2ccncc2)cc1 (stereo unspecified)
cytotoxicity at 10 µM: -1.93%

COc1c(CNC(C)C(=O)NC2CCCC2)c(C(C)C)nn1C (stereo unspecified)
cytotoxicity at 10 µM: -1.08%

Cc1nc(C2CCCN2CCCn2c(=O)oc3ccccc32)no1 (stereo unspecified)
cytotoxicity at 10 µM: 6.91%

COc1ccc(CN(C)CC(=O)Nc2ccc3[nH]c(=O)[nH]c3c2)cc1F
cytotoxicity at 10 µM: 5.97%

CCc1ccc(NC(=O)C(C)N2CCN(Cc3ncc[nH]3)CC2)cc1 (stereo unspecified)
cytotoxicity at 10 µM: -7.83%

Cc1[nH]ncc1C(=O)NCC(CO)Cc1ccc(Cl)cc1 (stereo unspecified)
cytotoxicity at 10 µM: -0.0785%

CC(C)CNc1nnc(SC(C(=O)NCc2cccnc2)C(C)C)s1 (stereo unspecified)
cytotoxicity at 10 µM: -5.9%

CC(C)(C)C(O)CN1CCN(CCOCC(F)(F)F)CC1 (stereo unspecified)
cytotoxicity at 10 µM: -2.02%

Cc1ccc(C)n1-c1c(C(=O)NCC(C)N(C)C)cnn1C (stereo unspecified)
cytotoxicity at 10 µM: 15.9%

CCN(C(=O)CCc1ccc2[nH]ccc2c1)C1CC(=O)NC1=O (stereo unspecified)
cytotoxicity at 10 µM: -8.96%

c1csc(N2CCN(Cc3nnnn3C3CC3)CC2)n1
cytotoxicity at 10 µM: 8.96%

CCN(C)CC1CCN(C(=O)Nc2ccc(-c3cc[nH]n3)cc2)C1 (stereo unspecified)
cytotoxicity at 10 µM: -6.25%

O=S(=O)(NCCc1c[nH]c2ccc(F)cc12)C1CCOCC1
cytotoxicity at 10 µM: 4.13%

COc1ccc(OC)c(CNc2nnc(C(C)(C)C)o2)c1
cytotoxicity at 10 µM: -6.1%

CC(Cn1cccn1)NCc1csc(-c2ccc3c(c2)OCO3)n1 (stereo unspecified)
cytotoxicity at 10 µM: -26%

c1ccc2c(N3CCCCC3Cn3cncn3)ncnc2c1 (stereo unspecified)
cytotoxicity at 10 µM: 4.16%

CC(C)(C)c1nnc(CN2CCN(S(C)(=O)=O)CC2)o1
cytotoxicity at 10 µM: -4.32%

CCN1CCN(S(=O)(=O)c2ncn(C)c2Cl)CC1
cytotoxicity at 10 µM: 20.9%

CCc1nc(C)sc1CN1CC[C@@](O)(C2CCOCC2)[C@H](C)C1
cytotoxicity at 10 µM: 1.71%

CN(Cc1cc2n(n1)CCN(C(=O)c1cccnc1)C2)Cc1nccs1
cytotoxicity at 10 µM: 1.2%

COc1cccc(OCCCc2cncc(C(N)=O)c2)c1
cytotoxicity at 10 µM: -124%

CCc1ccc(C(=O)N2CC[C@](C)(O)C(C)(C)C2)[nH]1
cytotoxicity at 10 µM: 2.43%

CN(C)C(Cn1ccnc1-c1nccn1C)c1ccccc1Cl (stereo unspecified)
cytotoxicity at 10 µM: -0.0184%

CNc1nc(C(=O)N2CCCN(c3ccnc(C)c3)CC2)cs1
cytotoxicity at 10 µM: 6.37%

Cc1nc(C(C)Nc2ncnc3c2CCNCC3)c(C)s1 (stereo unspecified)
cytotoxicity at 10 µM: -6.64%

CC(=O)N1CCc2c(nc(N(C)C)nc2N(C)CCC2CCCCO2)C1 (stereo unspecified)
cytotoxicity at 10 µM: -7.97%

Cn1cccc1C(=O)N1CCC(c2nnc(Cn3ccnc3)n2C)CC1
cytotoxicity at 10 µM: -114%

CCN1CCC2(CCC1=O)CN(C1CCOCC1)CCN2C (stereo unspecified)
cytotoxicity at 10 µM: -1.14%

Cc1nc[nH]c1-c1nnc(SCC(=O)O)n1-c1ccccc1C(F)(F)F
cytotoxicity at 10 µM: 0.0448%

CCCc1cc(C(=O)N2CCC3(CCCNC3=O)C2)cs1 (stereo unspecified)
cytotoxicity at 10 µM: -142%

CC(=O)c1c(C)nn(CC(=O)N2Cc3cnc(C(C)(C)C)nc3C2)c1C
cytotoxicity at 10 µM: -0.539%

CCNc1nc(C)c(C(=O)N2CCN(c3ncccc3C)CC2)s1
cytotoxicity at 10 µM: 3.77%

CCN1CCCC1CNC(=O)c1cc(COc2ccccc2F)[nH]n1 (stereo unspecified)
cytotoxicity at 10 µM: -4.17%

CCNc1ncc(C(=O)NCc2csc(-c3cnccn3)n2)cn1
cytotoxicity at 10 µM: 0.185%

CN(Cc1nccn1C)CC1CCOc2ccccc2C1 (stereo unspecified)
cytotoxicity at 10 µM: -2.77%

CC(C)c1ccc(OCC(=O)N(C)C)cc1
cytotoxicity at 10 µM: -2.82%

O=C(O)Cc1cccc(-n2ccnc2-c2ccc(F)c(Cl)c2)c1
cytotoxicity at 10 µM: 2.17%

CN(C)c1ccc(CCNC(=O)C2CCC(=O)N(C3CCCC3)C2)cc1 (stereo unspecified)
cytotoxicity at 10 µM: 20.8%

CCN(CCn1cccn1)Cc1nc(-c2cccs2)oc1C
cytotoxicity at 10 µM: -0.179%

Cc1cc(F)ccc1CN1CCC(O)(CN2CCCCC2)C1 (stereo unspecified)
cytotoxicity at 10 µM: 14.8%

Cc1ccc([C@@H]2CN(S(=O)(=O)N(C)C)C[C@H]2N(C)C)cc1
cytotoxicity at 10 µM: 2.47%

COc1ccc(C)cc1CN1CCOC(Cn2nc(C)nc2C)C1 (stereo unspecified)
cytotoxicity at 10 µM: -2.47%

Cc1cc(C(=O)NCc2ccnc(OCC(F)(F)F)c2)no1
cytotoxicity at 10 µM: -7.98%

CCN1CCN(C(=O)C(C)N2CCN(Cc3nccn3C)CC2)CC1 (stereo unspecified)
cytotoxicity at 10 µM: -6.34%

Cn1cc([C@@H]2CN(S(C)(=O)=O)C[C@H]2N)c2ccncc21
cytotoxicity at 10 µM: 2.61%

Fc1ccc(F)c(CN2CCC(c3n[nH]c4ncccc34)CC2)c1
cytotoxicity at 10 µM: -25.4%

Cc1ccc(N2C[C@H]3CCC[C@@H](CN(C)C)[C@H]3C2)nn1
cytotoxicity at 10 µM: 8.82%

CC1c2ncc(CN3CCN(C)CC3)n2CCN1CC1CC1 (stereo unspecified)
cytotoxicity at 10 µM: -20.3%

CN1C[C@@H]2CN(C(=O)NCc3cccc(F)c3)CCC[C@]2(C(=O)O)C1
cytotoxicity at 10 µM: 1.14%

COCCN1C[C@@H](C)[C@@]2(COCCN(C(=O)c3cccc(C)n3)C2)C1
cytotoxicity at 10 µM: 7.13%

O=C(c1ccccc1)N1CCOC2(CCN(Cc3cccs3)CC2)C1
cytotoxicity at 10 µM: 0.64%

O=C(N1CCCO1)[C@@]12CCO[C@@H]1CCN(Cc1ccccc1)C2
cytotoxicity at 10 µM: -13.6%

CC[C@@H]1N(Cc2ccoc2)CCC[C@]12CCC(=O)N2CCOC
cytotoxicity at 10 µM: 11%

Cc1nc(N2CCCC2)nc2c1CN(C(C)C)CC2
cytotoxicity at 10 µM: -6.85%
